Measurements from ChEMBL document CHEMBL1177648, “Synthesis and anti breast cancer activity of biphenyl based chalcones” (Bioorg Med Chem, 2010).
Active and inactive are the calls of the source. The calls are words filed in the database; no cut-off is given here.

Key:
HEK293 = experiment: Cytotoxicity against HEK293 cells after 24 hrs by MTT assay; assay type: cell-based, Homo sapiens
Procedure, shortened: (§1)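 Cells seeded at 1 × 10⁴/well in DMEM with 10% FBS and held 24 h at 37 °C in CO₂. Compounds diluted in culture medium and incubated 24 h. Medium removed, MTT (5 mg/ml) added for 4 h, formazan dissolved in DMSO, absorbance read at 540 nm. Viability given as percent of untreated cells.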

MDA-MB-231 [1] = experiment: Cytotoxicity against human MDA-MB-231 cells after 24 hrs by MTT assay; assay type: functional, cell-based; procedure, shortened: as §1
MCF7 = experiment: Cytotoxicity against human MCF7 cells after 24 hrs by MTT assay; assay type: functional, cell-based; procedure, shortened: as §1
HeLa = experiment: Cytotoxicity against human HeLa cells after 24 hrs by MTT assay; assay type: functional, cell-based; procedure, shortened: as §1
MDA-MB-231 [2] = experiment: Cell cycle arrest in human MDA-MB-231 cells assessed as increase in bax mRNA expression at 5 uM after 24 hrs by RT-PCR; assay type: functional, cell-based
Procedure, shortened: (§2)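 MDA-MB231 cells (1 × 10⁶) grown overnight in six-well plates, treated at 5 µM. Total RNA isolated with Trizol, 1 µg digested with DNase I, then reverse transcribed. Relative mRNA levels of cyclin A1, bax, bcl-2, p21 and p53 measured by real-time PCR against untreated control.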

MDA-MB-231 [3] = experiment: Cell cycle arrest in human MDA-MB-231 cells assessed as reduction in cyclin A1 mRNA expression at 5 uM after 24 hrs by RT-PCR; assay type: functional, cell-based; procedure, shortened: as §2
MDA-MB-231 [4] = experiment: Cell cycle arest in human MDA-MB-231 cells assessed as increase in p21 mRNA expression at 5 uM after 24 hrs by RT-PCR; assay type: functional, cell-based; procedure, shortened: as §2
MDA-MB-231 [5] = experiment: Cell cycle arrest in human MDA-MB-231 cells assessed as decrease in S phase at 5 uM after 24 hrs annexin-V FITC and PI staining by flow cytometry; assay type: functional, cell-based
MDA-MB-231 [6] = experiment: Induction of apoptosis in human MDA-MB-231 cells assessed as increase in caspase level at 5 uM after 24 hrs; assay type: functional, cell-based
Procedure, shortened: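 MDA-MB231 cells kept serum-deprived for 4 h, then treated 24 h at 5 µM. Cells incubated with caspase substrate DEVD-rhodamine-110 in a homogeneous caspase assay. Fluorescence of released rhodamine-110 measured at […].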

MDA-MB-231 [7] = experiment: Cell cycle arrest in human MDA-MB-231 cells assessed as reduction in bcl2 mRNA expression at 5 uM after 24 hrs by RT-PCR; assay type: functional, cell-based; procedure, shortened: as §2
MDA-MB-231 [8] = experiment: Induction of apoptosis in human MDA-MB-231 cells assessed as reduction in membrane potential at 5 uM after 24 hrs by flow cytometry; assay type: functional, cell-based
Procedure, shortened: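 MDA-MB-231 cells treated 24 h at 5 µM, collected by trypsinization and washed with PBS. Cells loaded with JC-1 for 15 min at 37 °C, rinsed three times in phenol-red-free high-glucose DMEM and resuspended in prewarmed medium. Membrane potential taken as the red/green (590/530 nm) fluorescence ratio.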

MDA-MB-231 [9] = experiment: Cell cycle arest in human MDA-MB-231 cells assessed as increase in sub G1 phase at 5 uM after 24 hrs annexin-V FITC and PI staining by flow cytometry; assay type: functional, cell-based
MDA-MB-231 [10] = experiment: Cell cycle arrest in human MDA-MB-231 cells assessed as increase in p53 mRNA expression at 5 uM after 24 hrs by RT-PCR; assay type: functional, cell-based; procedure, shortened: as §2
MDA-MB-231 [11] = experiment: Induction of apoptosis in human MDA-MB-231 cells assessed as early apoptotic cells at 5 uM after 24 hrs annexin-V FITC and PI staining by flow cytometry; assay type: functional, cell-based
Procedure, shortened: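 MDA-MB231 cells (1 × 10⁶) grown overnight in six-well plates, then given 5 µM final compound or vehicle (0.001% DMSO) for 24 h. Floating and adherent cells harvested by trypsinization and washed with PBS. 1 × 10⁵ cells stained with Annexin V-FITC and propidium iodide and analysed by flow cytometry with 488 nm excitation; Annexin V-FITC read at 535 nm emission.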

[12] = Homo sapiens, HEK293, 24 h, read-out: IC50
[13] = Homo sapiens, MDA-MB-231, 24 h, read-out: IC50
[14] = Homo sapiens, MCF7, 24 h, read-out: IC50
[15] = Homo sapiens, HeLa, 24 h, read-out: IC50

SMILES | IC50 (HEK293; [12]) | IC50 (MDA-MB-231 [1]; [13]) | IC50 (MCF7; [14]) | IC50 (HeLa; [15]) | IC50 (HEK293; hek293) | IC50 (HeLa; hela) | also measured
Cc1cc(O)c(C(=O)/C=C/c2ccc(Br)cc2)c(-c2ccc(Br)cc2)c1C(=O)/C=C/c1ccc(Br)cc1 | 30 µM | 18 µM | 15 µM | 30 µM |  |  | 
Cc1cc(O)c(C(=O)/C=C/c2ccc(Cl)cc2)c(-c2ccc(Br)cc2)c1C(=O)/C=C/c1ccc(Cl)cc1 | 25 µM | 15 µM | 20 µM | 32 µM |  |  | 
Cc1cc(O)c(C(=O)/C=C/c2ccccc2Cl)c(-c2ccccc2)c1C(=O)/C=C/c1ccccc1Cl |  |  |  |  | Not Active | Not Active | IC50 (MDA-MB-231 [1]; mda-mb-231): Not Active; IC50 (MCF7; mcf7): Not Active
Cc1cc(O)c(C(=O)/C=C/c2ccc(OCc3ccccc3)cc2)c(-c2ccc(OCc3ccccc3)cc2)c1C(=O)/C=C/c1ccc(OCc2ccccc2)cc1 | 30 µM | 20 µM | 26 µM |  |  | Not Active | 
COc1ccc(/C=C/C(=O)c2c(C)cc(O)c(C(=O)/C=C/c3ccc(OC)cc3)c2-c2ccccc2)cc1 |  |  |  |  | Not Active | Not Active | IC50 (MDA-MB-231 [1]; mda-mb-231): Not Active; IC50 (MCF7; mcf7): Not Active
Cc1cc(O)c(C(=O)/C=C/c2cccc(Cl)c2)c(-c2ccccc2)c1C(=O)/C=C/c1cccc(Cl)c1 | 15 µM | 4.67 µM | 20 µM | 22 µM |  |  | Activity (MDA-MB-231 [2]): Active; Activity (MDA-MB-231 [3]): Active; Activity (MDA-MB-231 [4]): Active; Activity (MDA-MB-231 [5]): Active; Activity (MDA-MB-231 [6]): Active; Activity (MDA-MB-231 [7]): Active; Activity (MDA-MB-231 [8]): Active; Activity (MDA-MB-231 [9]): Active; Activity (MDA-MB-231 [10]): Active; Activity (MDA-MB-231 [11]): Active
Cc1cc(O)c(C(=O)/C=C/c2ccc(OCc3ccccc3)cc2)c(-c2ccc(Br)cc2)c1C(=O)/C=C/c1ccc(OCc2ccccc2)cc1 | 25 µM | 20 µM | 20 µM |  |  | Not Active | 
Cc1cc(O)c(C(=O)/C=C/c2cccc3ccccc23)c(-c2ccccc2)c1C(=O)/C=C/c1cccc2ccccc12 |  |  | 30 µM |  | Not Active | Not Active | IC50 (MDA-MB-231 [1]; mda-mb-231): Not Active
Cc1cc(O)c(C(=O)/C=C/c2cccc3ccccc23)c(-c2ccc(Cl)cc2)c1C(=O)/C=C/c1cccc2ccccc12 | 30 µM | 30 µM | 30 µM |  |  | Not Active | 
Cc1cc(O)c(C(=O)/C=C/c2ccc(Cl)cc2)c(-c2ccccc2)c1C(=O)/C=C/c1ccc(Cl)cc1 | 10 µM | 7.9 µM | 10 µM | 30 µM |  |  | 
Cc1cc(O)c(C(=O)/C=C/c2ccccc2)c(-c2ccc(Cl)cc2)c1C(=O)/C=C/c1ccccc1 | 5 µM | 4.4 µM | 15 µM |  |  | Not Active | Activity (MDA-MB-231 [3]): Active; Activity (MDA-MB-231 [4]): Active; Activity (MDA-MB-231 [5]): Active; Activity (MDA-MB-231 [6]): Active; Activity (MDA-MB-231 [7]): Active; Activity (MDA-MB-231 [8]): Active; Activity (MDA-MB-231 [9]): Active; Activity (MDA-MB-231 [10]): Active; Activity (MDA-MB-231 [11]): Active
Cc1cc(O)c(C(=O)/C=C/c2ccccc2)c(-c2ccccc2)c1C(=O)/C=C/c1ccccc1 |  | 8.5 µM | 10 µM |  | Not Active | Not Active | 
COc1ccc(/C=C/C(=O)c2c(C)cc(O)c(C(=O)/C=C/c3ccc(OC)c(OC)c3)c2-c2ccc(OCc3ccccc3)cc2)cc1OC | 30 µM | 22 µM | 30 µM |  |  | Not Active | 
CC/C(=C(\c1ccccc1)c1ccc(OCCN(C)C)cc1)c1ccccc1 [TAMOXIFEN] | 10 µM | 10 µM | 8.9 µM | 12.5 µM |  |  | 
Cc1cc(O)c(C(=O)/C=C/c2ccccc2Cl)c(-c2ccc(Cl)cc2)c1C(=O)/C=C/c1ccccc1Cl | 30 µM | 29 µM | 30 µM |  |  | Not Active | 
Cc1cc(O)c(C(=O)/C=C/c2ccc(F)cc2)c(-c2ccccc2)c1C(=O)/C=C/c1ccc(F)cc1 |  | 20 µM | 20 µM | 30 µM | Not Active |  | 
Cc1cc(O)c(C(=O)/C=C/c2ccccc2)c(-c2ccc(Br)cc2)c1C(=O)/C=C/c1ccccc1 | 30 µM | 8 µM | 10 µM | 30 µM |  |  | 
Cc1cc(O)c(C(=O)/C=C/c2ccc(OCc3ccccc3)cc2)c(-c2ccccc2)c1C(=O)/C=C/c1ccc(OCc2ccccc2)cc1 | 30 µM | 10 µM | 10 µM | 20 µM |  |  | 
Cc1cc(O)c(C(=O)/C=C/c2ccccc2)c(-c2ccc(OCc3ccccc3)cc2)c1C(=O)/C=C/c1ccccc1 |  |  |  |  | Not Active | Not Active | IC50 (MDA-MB-231 [1]; mda-mb-231): Not Active; IC50 (MCF7; mcf7): Not Active
Cc1cc(O)c(C(=O)/C=C/c2ccc(F)cc2)c(-c2ccc(OCc3ccccc3)cc2)c1C(=O)/C=C/c1ccc(F)cc1 | 30 µM | 15 µM | 28 µM | 25 µM |  |  | 
Cc1cc(O)c(C(=O)/C=C/c2ccc(Cl)cc2)c(-c2ccc(Cl)cc2)c1C(=O)/C=C/c1ccc(Cl)cc1 |  | 30 µM | 28 µM |  | Not Active | Not Active | 
Cc1cc(O)c(C(=O)/C=C/c2ccc(F)cc2)c(-c2ccc(Br)cc2)c1C(=O)/C=C/c1ccc(F)cc1 | 20 µM | 22.3 µM | 20 µM |  |  | Not Active | 
COc1ccc(/C=C/C(=O)c2c(C)cc(O)c(C(=O)/C=C/c3ccc(OC)c(OC)c3)c2-c2ccccc2)cc1OC |  |  |  |  | Not Active | Not Active | IC50 (MDA-MB-231 [1]; mda-mb-231): Not Active; IC50 (MCF7; mcf7): Not Active
Cc1cc(O)c(C(=O)/C=C/c2ccc3ccccc3c2)c(-c2ccc(Cl)cc2)c1C(=O)/C=C/c1ccc2ccccc2c1 |  |  |  |  | Not Active | Not Active | IC50 (MDA-MB-231 [1]; mda-mb-231): Not Active; IC50 (MCF7; mcf7): Not Active
Cc1cc(O)c(C(=O)/C=C/c2ccc(Br)cc2)c(-c2ccccc2)c1C(=O)/C=C/c1ccc(Br)cc1 | 10 µM | 10 µM | 10 µM | 33.5 µM |  |  | 
Cc1cc(O)c(C(=O)/C=C/c2ccc3ccccc3c2)c(-c2ccccc2)c1C(=O)/C=C/c1ccc2ccccc2c1 |  | 30 µM | 31.5 µM |  | Not Active | Not Active | 
COc1ccc(/C=C/C(=O)c2c(C)cc(O)c(C(=O)/C=C/c3ccc(OC)cc3)c2-c2ccc(OCc3ccccc3)cc2)cc1 | 28 µM | 12 µM | 30 µM | 28 µM |  |  | 
Cc1cc(O)c(C(=O)/C=C/c2ccc(Br)cc2)c(-c2ccc(OCc3ccccc3)cc2)c1C(=O)/C=C/c1ccc(Br)cc1 | 20 µM | 30 µM | 30 µM |  |  | Not Active | 
COc1ccc(/C=C/C(=O)c2c(C)cc(O)c(C(=O)/C=C/c3ccc(OC)cc3)c2-c2ccc(Br)cc2)cc1 |  |  |  |  | Not Active | Not Active | IC50 (MDA-MB-231 [1]; mda-mb-231): Not Active; IC50 (MCF7; mcf7): Not Active
Cc1cc(O)c(C(=O)/C=C/c2ccc(Cl)cc2)c(-c2ccc(OCc3ccccc3)cc2)c1C(=O)/C=C/c1ccc(Cl)cc1 |  | 30 µM |  |  | Not Active | Not Active | IC50 (MCF7; mcf7): Not Active
